High-throughput results as filed in PubChem.
This is a sample that favours compounds with a hit; in the whole collection about 4% have one here.
GPR7 antagonist: GPR7 receptor antagonists, primary screen, cell-based, fluorescence, single concentration; 290,000 tested, 1.1% active; AID 1861, 2009; GPR7-expressing cells, fluorescence antagonist assay; inhibition, % at 4.4 µM; in the data active = inhibition above about 16%, passing the limit was not always enough;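 also: cells stimulated with the agonist NPW; 0% = agonist with vehicle and 100% = vehicle without agonist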
Target sequence (P48145 whole entry, looked up): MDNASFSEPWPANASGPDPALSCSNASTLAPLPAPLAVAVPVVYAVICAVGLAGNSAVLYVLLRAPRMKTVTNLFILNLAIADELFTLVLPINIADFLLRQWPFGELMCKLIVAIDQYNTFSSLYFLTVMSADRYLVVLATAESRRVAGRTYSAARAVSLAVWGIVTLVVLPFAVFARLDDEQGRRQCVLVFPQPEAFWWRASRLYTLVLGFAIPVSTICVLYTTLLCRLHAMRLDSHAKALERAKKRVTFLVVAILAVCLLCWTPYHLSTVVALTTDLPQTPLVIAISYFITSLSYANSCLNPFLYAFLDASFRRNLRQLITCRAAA
DAGLB inhibitor: DAGLB lipase inhibitors, primary screen, biochemical, fluorescence, HTS; Diacylglycerol lipase-beta (Homo sapiens), Q8NCG7; HEK293T DAGLB membrane lysate, EnzChek fluorogenic substrate; inhibition, % at 5.17 µM; 340,000 tested, 0.059% active; in the data active = inhibition above about 34%;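 also: 0% = enzyme with vehicle and 100% = wells lacking enzyme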
MPTP block: mitochondrial permeability transition pore inhibitors, primary screen, biochemical, isolated mouse mitochondria, absorbance | Ca2+ swelling absorbance, 30 min | inhibition, % at 10 µM | 360,000 tested, 1.4% active | AID 602449, 2012;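 active = inhibition of 50% or more, scaled per plate between neutral and stimulator controls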;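 also: 0% = DMSO wells given calcium and 100% = 1 mM EGTA wells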
TAAR1 agonist: human TAAR1 agonists, primary screen, Fluo-8 calcium fluorescence, CHO RD-HGA16 cells. Trace amine-associated receptor 1 (Homo sapiens), Q96RJ0. vehicle wells 0%, saturating PEA agonist 100%. activation, % at 3 µM. 360,000 tested, 0.99% active;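 active = activation above the mean activation of all test compounds in the run plus 3 SD, cut at about 38% in these data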
Target sequence (Q96RJ0 whole entry, looked up): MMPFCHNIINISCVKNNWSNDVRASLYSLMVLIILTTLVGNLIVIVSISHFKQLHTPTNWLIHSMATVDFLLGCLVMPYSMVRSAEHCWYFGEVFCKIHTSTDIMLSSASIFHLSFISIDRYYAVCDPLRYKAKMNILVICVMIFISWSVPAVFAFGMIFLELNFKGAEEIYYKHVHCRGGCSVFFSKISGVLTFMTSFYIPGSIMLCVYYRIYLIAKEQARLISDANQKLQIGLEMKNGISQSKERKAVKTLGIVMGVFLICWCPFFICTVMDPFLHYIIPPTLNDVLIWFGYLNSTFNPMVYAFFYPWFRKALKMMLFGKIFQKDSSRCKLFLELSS
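Assay system – CHO-derived RD-HGA16 cells with stable Gα16 and human TAAR1 · Compound dosing – one-point dosing at 3 µM (nominal) · Incubation – 17-24 h seeding, 75 min 37 °C dye, 30 min RT · Measured by – kinetic Fluo-8 calcium fluorescence · Control set – DMSO vehicle as 0%, PEA at EC100 as 100% · Repeats – single well for each compound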
TAAR1 antag: human TAAR1 antagonists, primary screen, Fluo-8 calcium fluorescence, CHO RD-HGA16 cells; Trace amine-associated receptor 1 (Homo sapiens), Q96RJ0; antagonist; inhibition, % at 3 µM; 360,000 tested, 1.5% active;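 active = inhibition above a per-plate cutoff, the mean inhibition of test compounds on that plate plus 3 SD, cut at about 49% in these data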;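 also: 0% = DMSO plus EC80 beta-PEA response and 100% = DMSO alone without agonist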
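Test system: RD-HGA16 CHO cells with stable hTAAR1 and Gα16 / Probe or stimulus: EC80 β-phenethylamine stimulus / Times: seeding 17-24 h prior, 75-min 37 °C, 30-min RT dye loading / Detection: Fluo-8 calcium-sensitive fluorescence / Read-out basis: % inhibition scaled between DMSO and EC80 PEA controls / Repeats: singlicate, one well per test compound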
Rh123 counter: fluorescence retest of MPTP screen hits in isolated mitochondria, single concentration | shares compounds with MPTP block | 5,000 tested, 78% active | membrane potential, Rhodamine 123 fluorescence | inhibition, % at 10 µM; in the data active = inhibition above about 22%;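 also: 0% = DMSO vehicle and 100% = positive control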
MPTP abs DR: mitochondrial permeability transition pore inhibitors, dose response, biochemical, absorbance, uHTS hits. shares compounds with MPTP block. isolated mitochondria swelling. IC50, µM. 780 tested, 58% active. AID 651561, 2012; in the data active = IC50 below about 20 µM
MPTP cs DR: fluorescent counter-screen in isolated mitochondria, dose response, counter-screen for MPTP inhibitor project, biochemical, fluorescence, uHTS hits. shares compounds with MPTP block. isolated mitochondria counterscreen, fluorescence read-out. IC50, µM. 780 tested, 49% active. AID 651564, 2012; in the data active = IC50 below about 80 µM
The depositor's hits bear a star; i = inactive; x = not tested or not shown; ! = repeats disagree.

SMILES | GPR7 antagonist | DAGLB inhibitor | MPTP block | TAAR1 agonist | TAAR1 antag | Rh123 counter | others
COc1ccc(Cn2c(C)c(C)c(C#N)c2NC(=O)Nc2cccc(Cl)c2)cc1 | -8 | -5 | 74* | 6 | 2 | 70*
CN(c1ccccc1)S(=O)(=O)c1cccc(C(=O)OCC(=O)NCc2ccccc2)c1 | x | -3 | 0 | 5 | 25 | x
CCOC(=O)CSc1nnc(NCC(=O)OC(C)C)c(=O)[nH]1 | -10 | -1 | 63* | 13 | 3 | -2 | MPTP abs DR=>100;MPTP cs DR=>80
O=S(=O)(c1ccc(F)cc1)N1CCN(C(=S)NC2CC2)CC1 | x | -1 | -2 | 0 | 14 | x
COc1ccccc1Cc1c(C2CCCCC2)nc2c(C)cc(Br)cn12 | x | x | x | -1 | -3 | x
CC1(C(=O)Nc2ccccc2)CCN1C(=O)CCc1ccc(Cl)cc1Cl (stereo unspecified) | x | x | 0 | -3 | -1 | x
CN(c1ccccc1)S(=O)(=O)c1cc(C(=O)NCCCn2ccnc2)ccc1Cl | x | 0 | 2 | 3 | -5 | x
O=C(Nc1ccc(Cl)c(Cl)c1)c1ccc(Cn2cc(Cl)cn2)cc1 | 6 | -1 | 54* | 7 | 16 | 87*
Cc1c(NC(=O)Nc2ccc(Cl)c(Cl)c2)sc(=S)n1C | -2 | 1 | 51* | 41* | 6 | 64*
CN1CCN(CCCC(=O)c2ccc(C3CCCC3)cc2)CC1 | 3 | 3 | 79* | 5 | -19 | -2 | MPTP abs DR=5.9*;MPTP cs DR=19*
CN(C)S(=O)(=O)c1cc(NC(=O)CNCc2ccccc2)ccc1Cl | -8 | 0 | -1 | 9 | 0 | x
CCOc1ccc(OCC)c(NC(=O)CSc2nc3ccccc3c(=O)n2C)c1 | -9 | 0 | 93* | 7 | 32 | 75*
COC(=O)C1=C(C)N(C)C(=NCc2ccc3c(c2)OCO3)NC1c1cccc(F)c1 (stereo unspecified) | x | x | x | 1 | -9 | x
COc1cccc(N2C(=O)CC(Sc3nc(C)cc(C)n3)C2=O)c1 (stereo unspecified) | -13 | -1 | 0 | 1 | -11 | x
Cc1cccc(NC(=O)c2nc[nH]c2C(=O)N[C@H](C)CO)c1 | x | 0 | 0 | 3 | -9 | x
O=[N+]([O-])c1ccc(NN=Cc2cccc(O)c2)nc1 | x | 4 | 1 | 37 | 24 | x
Cc1cccc(S(=O)(=O)Nc2nc3ccccc3nc2Nc2ccc3c(c2)OCO3)c1 | 0 | 7 | 97* | 1 | 1 | 65*
Cc1c(C(=O)OCC(=O)N2CCN(c3ccccc3)CC2)oc2ccccc12 | x | -1 | 0 | 8 | 17 | x
O=C(/C=C/c1ccccc1)NC(NC(=S)Nc1ccc(Cl)cc1Cl)C(Cl)(Cl)Cl (stereo unspecified) | -6 | -2 | 102* | x | x | 63*
CCNC(=S)Nc1cccc([N+](=O)[O-])c1 | -11 | x | x | x | x | x
O=C(NCc1csc(-c2cccs2)n1)Nc1ccc(C(F)(F)F)cc1 | -1 | x | 66* | 0 | -52 | 77*
Cc1cccc(NC(=O)Cn2c(=O)n(CCc3c[nH]c4ccccc34)c(=O)c3cccnc32)c1 | -2 | x | x | 5 | 29 | x
Cc1cc(C)nc(Nc2nc(C(N)Cc3ccc(F)cc3)cs2)n1 (stereo unspecified) | x | x | 0 | 28 | 2 | x
CC(C)CN1C(=O)c2ccc(C(=O)Nc3ccncc3)cc2C1=O | 13 | 0 | 60* | 10 | 12 | 70*
N#C/C(=C\c1cccc(Oc2ccc(C(F)(F)F)cc2[N+](=O)[O-])c1)c1nc2ccccc2[nH]1 | -1 | -1 | 155* | 1 | 27 | 105*
SMILES | GPR7 antagonist | DAGLB inhibitor | MPTP block | TAAR1 agonist | TAAR1 antag | Rh123 counter | others
CCCCCCc1cc2cc(C(=O)Nc3ccc(OC)cc3)c(=O)oc2cc1O | -13 | -3 | 78* | 4 | -6 | 2 | MPTP abs DR=1.1*;MPTP cs DR=<2.5*
O=C(Nc1cccc(S(=O)(=O)Nc2ccccc2Cl)c1)c1ccc(Cl)nc1 | -10 | 2 | 62* | 7 | 27 | 56*
O=C(N[C@@H](Cc1ccccc1)C(=O)OCc1ccccc1)c1ccco1 | x | -1 | -1 | 6 | 19 | x
O=C(c1ccc(-c2ccccc2)c(F)c1)C1CCCN(C(=O)c2cncs2)C1 (stereo unspecified) | -4 | -4 | 52* | 4 | -14 | 52*
CCN(CC)c1ccc(/C=C(/C#N)c2nc3ccc(C)cc3[nH]2)c(OC(C)C)c1 | 38* | -205 | 83* | 41* | 73* | 52*
CC1=NN(C(=O)c2ccc(Br)cc2)C(O)(C(F)(F)OC(F)(F)F)C1 (stereo unspecified) | -7 | -7 | 68* | 10 | 10 | 78*
O=C(c1[nH]c(C(F)(F)F)nc1-c1ccccc1)N1CCN(c2c(Cl)cncc2Cl)CC1 | x | x | -1 | 30 | 38 | x
CC1(C)SC(=S)N(NC(=O)Nc2cccc3ccccc23)C1N(O)C(=O)Nc1ccccc1 (stereo unspecified) | -9 | -5 | 95* | 7 | 23 | 74*
FC(F)(F)c1nnc(-c2ccccc2)nc1Oc1ccc(Cl)cc1Cl | 0 | -2 | 71* | 2 | 5 | 1 | MPTP abs DR=14*;MPTP cs DR=>80
Cc1cccc(Oc2cc(NC(=O)Cn3cnc([N+](=O)[O-])n3)cc([N+](=O)[O-])c2)c1 | 0 | -2 | 77* | 5 | 37 | 66*
COc1ccc(CCNC(=O)Nc2cccc([N+](=O)[O-])c2)cc1 | 10 | -3 | 85* | 4 | 14 | 83*
Cc1cc(/C=C2/SC(=S)N(c3cccc(C(F)(F)F)c3)C2=O)c(C)n1-c1cccnc1 | -12 | 3 | 105* | x | x | 87*
O=[N+]([O-])c1ccc(CN2CCN(c3ccc([N+](=O)[O-])cc3)CC2)cc1 | 36 | -1 | -1 | 9 | 13 | x
CC(C)(C)c1ccc(CC(=O)N2CCC2(C)C(=O)Nc2cccc3cccnc23)cc1 (stereo unspecified) | x | x | 0 | -1 | 7 | x
O=S(=O)(c1ccc(C(F)(F)F)cc1)N1CCCc2nc(-c3ccc(F)cc3)ccc21 | x | x | x | 3 | -16 | x
